In ChEMBL document CHEMBL2010720, “Synthesis and evaluation of ursolic acid derivatives as potent cytotoxic agents” (Bioorg Med Chem Lett, 2012):

What was measured:
PC-3 = assay: Cytotoxicity against human PC3 cells after 48 hrs by MTT assay; assay type: functional, cell-based; settings: PC-3, 48 h
In short: (§1)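 Cells seeded at 1×10^4 per well and treated 24 h later for 48 h at 10, 20, 40, 60, 80 and 100 µM, each in six wells. Compounds came from 20 mM DMSO stocks diluted in medium; the vehicle control matched the DMSO of the top dose. MTT was added for 4 h, formazan dissolved in DMSO and read at 570 nm. IC50 was taken as the concentration giving 50% growth inhibition.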

HepG2 = assay: Cytotoxicity against human HepG2 cells after 48 hrs by MTT assay; assay type: functional, cell-based; settings: HepG2, 48 h; in short: as §1
AGS [1] = assay: Cytotoxicity against human AGS cells after 48 hrs by MTT assay; assay type: functional, cell-based; in short: as §1
HT-29 = assay: Cytotoxicity against human HT-29 cells after 48 hrs by MTT assay; assay type: functional, cell-based; settings: HT-29, 48 h; in short: as §1
AGS [2] = assay: Cell cycle arrest in human AGS cells assessed as accumulation at S phase cells at 10 uM after 48 hrs by flow cytometry (reference value: 36.56 +/- 0.36%); assay type: functional
AGS [3] = assay: Cell cycle arrest in human AGS cells assessed as accumulation at G0/G1 phase cells at 10 uM after 48 hrs by flow cytometry (reference value: 28.07 +/- 3.52%); assay type: functional
AGS [4] = assay: Cell cycle arrest in human AGS cells assessed as accumulation at sub-G0/G1 phase cells at 10 uM after 48 hrs by flow cytometry (reference value: 1.56 +/- 0.20%); assay type: functional
AGS [5] = assay: Cell cycle arrest in human AGS cells assessed as accumulation at G2/M phase cells at 10 uM after 48 hrs by flow cytometry (reference value: 35.37 +/- 3.73%); assay type: functional
AGS [6] = assay: Induction of apoptosis in human AGS cells assessed as early apoptotic cells at 5 uM after 24 hrs by annexin-V/PI staining-based flow cytometric analysis (reference value: 1.9%); assay type: functional
AGS [7] = assay: Induction of apoptosis in human AGS cells assessed as early apoptotic cells at 10 uM after 24 hrs by annexin-V/PI staining-based flow cytometric analysis (reference value: 1.9%); assay type: functional
AGS [8] = assay: Induction of apoptosis in human AGS cells assessed as viable cells at 5 uM after 24 hrs by annexin-V/PI staining-based flow cytometric analysis (reference value: 95.5%); assay type: functional; settings: read-out: Activity
AGS [9] = assay: Induction of apoptosis in human AGS cells assessed as early apoptotic cells at 20 uM after 24 hrs by annexin-V/PI staining-based flow cytometric analysis (reference value: 1.9%); assay type: functional
AGS [10] = assay: Induction of apoptosis in human AGS cells assessed as late apoptotic cells at 20 uM after 24 hrs by annexin-V/PI staining-based flow cytometric analysis (reference value: 2.5%); assay type: functional
AGS [11] = assay: Induction of apoptosis in human AGS cells assessed as late apoptotic cells at 10 uM after 24 hrs by annexin-V/PI staining-based flow cytometric analysis (reference value: 2.5%); assay type: functional
AGS [12] = assay: Induction of apoptosis in human AGS cells assessed as necrotic cells at 20 uM after 24 hrs by annexin-V/PI staining-based flow cytometric analysis (reference value: 0.1%); assay type: functional
AGS [13] = assay: Induction of apoptosis in human AGS cells assessed as late apoptotic cells at 5 uM after 24 hrs by annexin-V/PI staining-based flow cytometric analysis (reference value: 2.5%); assay type: functional
AGS [14] = assay: Induction of apoptosis in human AGS cells assessed as viable cells at 10 uM after 24 hrs by annexin-V/PI staining-based flow cytometric analysis (reference value: 95.5%); assay type: functional; settings: read-out: Activity
AGS [15] = assay: Induction of apoptosis in human AGS cells assessed as viable cells at 20 uM after 24 hrs by annexin-V/PI staining-based flow cytometric analysis (reference value: 95.5%); assay type: functional; settings: read-out: Activity
AGS [16] = assay: Induction of apoptosis in human AGS cells assessed as necrotic cells at 5 uM after 24 hrs by annexin-V/PI staining-based flow cytometric analysis (reference value: 0.1%); assay type: functional
AGS [17] = assay: Induction of apoptosis in human AGS cells assessed as necrotic cells at 10 uM after 24 hrs by annexin-V/PI staining-based flow cytometric analysis (reference value: 0.1%); assay type: functional
AGS [18] = assay: Cell cycle arrest in human AGS cells assessed as accumulation at sub-G0/G1 phase at 20.6 uM after 48 hrs by flow cytometry (reference value: 1.56 +/- 0.20%); assay type: functional
AGS [19] = assay: Cell cycle arrest in human AGS cells assessed as accumulation at S phase cells at 20.6 uM after 48 hrs by flow cytometry (reference value: 36.56 +/- 0.36%); assay type: functional
AGS [20] = assay: Cell cycle arrest in human AGS cells assessed as accumulation at G0/G1 phase cells at 20.6 uM after 48 hrs by flow cytometry (reference value: 28.07 +/- 3.52%); assay type: functional
AGS [21] = assay: Cell cycle arrest in human AGS cells assessed as accumulation at G2/M phase cells at 20.6 uM after 48 hrs by flow cytometry (reference value: 35.37 +/- 3.73%); assay type: functional

SMILES	IC50 (PC-3) [µM]	IC50 (HepG2) [µM]	IC50 (AGS [1]) [µM]	IC50 (HT-29) [µM]	Activity (AGS [2]) [%]	Activity (AGS [3]) [%]	Activity (AGS [4]) [%]	Activity (AGS [5]) [%]	also measured
C[C@H]1[C@H](C)CC[C@]2(C(=O)NC(CC(=O)O)C(=O)O)CC[C@]3(C)C(=CC[C@@H]4[C@@]5(C)CC[C@H](O)C(C)(C)[C@@H]5CC[C@]43C)[C@H]12 (stereo not given in full)	> 100	> 100	> 100	> 100					
C[C@H]1[C@H](C)CC[C@]2(C(=O)NC(CCC(=O)O)C(=O)O)CC[C@]3(C)C(=CC[C@@H]4[C@@]5(C)CC[C@H](O)C(C)(C)[C@@H]5CC[C@]43C)[C@H]12 (stereo not given in full)	> 100	> 100	> 100	> 100					
CC(=O)O[C@H]1CC[C@]2(C)[C@H]3CC=C4[C@@H]5[C@@H](C)[C@H](C)CC[C@]5(C(=O)NCCN)CC[C@@]4(C)[C@]3(C)CC[C@H]2C1(C)C	< 10	12.4	< 10	< 10	1.42	51.86	88.3	46.72	
C[C@H]1[C@H](C)CC[C@]2(C(=O)NCCN)CC[C@]3(C)C(=CC[C@@H]4[C@@]5(C)CC[C@H](O)C(C)(C)[C@@H]5CC[C@]43C)[C@H]12	< 10	21.3	11.4	14.3	66.66	30.83	92.64	2.51	Activity (AGS [6]): 8.9%; Activity (AGS [7]): 27.7%; viability at 5 µM (AGS [8]): 84.7%; Activity (AGS [9]): 68.6%; Activity (AGS [10]): 17.2%; Activity (AGS [11]): 11.8%; Activity (AGS [12]): 0.5%; Activity (AGS [13]): 6.1%; viability at 10 µM (AGS [14]): 59.9%; viability at 20 µM (AGS [15]): 13.7%; Activity (AGS [16]): 0.2%; Activity (AGS [17]): 0.7%
CC(=O)O[C@H]1CC[C@]2(C)[C@H]3CC=C4[C@@H]5[C@@H](C)[C@H](C)CC[C@]5(C(=O)NCCNC(=O)CN)CC[C@@]4(C)[C@]3(C)CC[C@H]2C1(C)C	14.3	15.5	< 10	20.2	25.37	36.97	75.45	37.66	
CSCC[C@H](N)C(=O)NCCNC(=O)[C@]12CC[C@@H](C)[C@H](C)[C@H]1C1=CC[C@@H]3[C@@]4(C)CC[C@H](OC(C)=O)C(C)(C)[C@@H]4CC[C@@]3(C)[C@]1(C)CC2	< 10	< 10	< 10	< 10	0	54.97	82.38	45.03	
CC(=O)O[C@H]1CC[C@]2(C)[C@H]3CC=C4[C@@H]5[C@@H](C)[C@H](C)CC[C@]5(C(=O)NCCNC(=O)[C@@H](N)Cc5ccccc5)CC[C@@]4(C)[C@]3(C)CC[C@H]2C1(C)C	< 10	< 10	< 10	< 10	2.06	63.49	87.64	35.31	
C[C@H]1[C@H](C)CC[C@]2(C(=O)NCCNC(=O)CN)CC[C@]3(C)C(=CC[C@@H]4[C@@]5(C)CC[C@H](O)C(C)(C)[C@@H]5CC[C@]43C)[C@H]12	19.6		10.2		11.23	17.72	44.69	71.45	
CSCC[C@H](N)C(=O)NCCNC(=O)[C@]12CC[C@@H](C)[C@H](C)[C@H]1C1=CC[C@@H]3[C@@]4(C)CC[C@H](O)C(C)(C)[C@@H]4CC[C@@]3(C)[C@]1(C)CC2	< 10	16	< 10		18.46	12.9	50.03	68.65	
C[C@H]1[C@H](C)CC[C@]2(C(=O)NCCNC(=O)[C@@H](N)Cc3ccccc3)CC[C@]3(C)C(=CC[C@@H]4[C@@]5(C)CC[C@H](O)C(C)(C)[C@@H]5CC[C@]43C)[C@H]12	< 10		< 10		11.79	42.62	47.73	45.59	
CC(=O)O[C@H]1C(=O)[C@@]2(C)[C@H]([C@H](OC(=O)c3ccccc3)[C@]3(O)C[C@H](OC(=O)[C@H](O)[C@@H](NC(=O)c4ccccc4)c4ccccc4)C(C)=C1C3(C)C)[C@]1(OC(C)=O)CO[C@@H]1C[C@@H]2O [PACLITAXEL]	57.2	30.7	< 10	< 10	7.9	5.92	70.41	86.18	
C[C@H]1[C@H](C)CC[C@]2(C(=O)O)CC[C@]3(C)C(=CC[C@@H]4[C@@]5(C)CC[C@H](O)C(C)(C)[C@@H]5CC[C@]43C)[C@H]12 [URSOLIC ACID]	22.3	53.4	20.6	25.3					Activity (AGS [18]): 86.53%; Activity (AGS [19]): 14.64%; Activity (AGS [20]): 33.2%; Activity (AGS [21]): 52.16%
